Activation data for 28 compounds are collected here from PubChem BioAssay AID624467 (The Scripps Research Institute Molecular Screening Center, 2012).

Screen size: about 360,000 compounds; about 3,600 (1%) were called active. The full list was thinned out, with actives kept by preference. A number with no mark means an inactive call.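 Rule for the calls: active = activation above the mean activation of all test compounds in the run plus 3 SD (cut at about 38% in these data); inactive = the rest.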

For this experiment, the target named is Trace amine-associated receptor 1 (Homo sapiens) (UniProt Q96RJ0). In words: activators of TAAR1 calcium mobilization – Fluo-8 calcium fluorescence, CHO RD-HGA16 cells, primary screen (AID 624467). To be noted: CHO RD-HGA16 TAAR1, Fluo-8 calcium fluorescence; at 3 µM; hits give high values; vehicle wells 0%, saturating PEA agonist 100%. A digest of the protocol: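 Test system: RD-HGA16 (CHO) cells co-expressing Gα16 and hTAAR1 | Doses: Single dose, 3 µM | Schedule: 17-24 h seeding, 75 min 37 °C dye, 30 min RT | Evaluation: % activation from peak over basal fluorescence ratio, DMSO-to-PEA scaled | Technique: Kinetic Fluo-8 calcium fluorescence | Benchmarks: Low control DMSO, high control PEA (EC100)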
Trace amine-associated receptor 1 (Homo sapiens), sequence (Q96RJ0 whole entry, looked up): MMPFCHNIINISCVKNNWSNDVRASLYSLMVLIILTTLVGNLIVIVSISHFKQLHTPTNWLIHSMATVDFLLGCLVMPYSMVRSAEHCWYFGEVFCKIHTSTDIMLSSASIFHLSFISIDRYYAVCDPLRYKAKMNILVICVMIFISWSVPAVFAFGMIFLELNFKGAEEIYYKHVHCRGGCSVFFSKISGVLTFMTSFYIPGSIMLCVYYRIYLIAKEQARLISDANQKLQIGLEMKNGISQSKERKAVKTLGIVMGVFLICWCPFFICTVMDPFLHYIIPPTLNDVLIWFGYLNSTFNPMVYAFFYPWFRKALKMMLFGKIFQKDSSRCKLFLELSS
In general terms: Calcium flux is commonly read through the fluorescence of an indicator in the cells.
Consider `O=C(/C=C(O)/C=C/c1ccc(O)cc1)/C=C/c1ccc(O)cc1`, for which the activation is 63.8% (active). With `CCCCOC(=O)CCCc1ccc([N+](=O)[O-])cc1[N+](=O)[O-]` the figure was -2.61%. As for `CN1C(=O)/C(=N/OC(=O)c2ccccc2Br)c2ccccc21`, the activation is 2.86%. In the case of `O=C(Nc1ccc(F)cc1)Nc1nnc([C@H]2C[C@H](O)[C@@H](CO)O2)s1` it was 45% (active). In the case of `O=[N+]([O-])c1cc(Cl)cc(/C=N/NC(=S)Nc2cc(S(=O)(=O)N3CCOCC3)ccc2Cl)c1O`, the activation is 0.47%. In the case of `O=C(Nc1c(Cl)c(C2CC2)nn1-c1ccccc1)C(Cl)(Cl)Cl` it was 1.51%; in that of `COc1ccccc1CCNS(=O)(=O)c1cn(C)nc1C`, 4.37%; in that of `O=C(NNC(=O)c1cc(-c2ccccc2Cl)nc2ccccc12)c1csc(N2CCOCC2)n1`, 2.63%. In the case of `Cc1ccc(Cl)c(OCC(=O)N2CCc3ccccc3C2)c1` it was 0.5%. With `COc1cc(/C=N\NC(=O)c2nonc2N)c(OC)cc1Br` the figure was 1.69%. Take `CCC(=O)Nc1nnc(S(=O)(=O)N2CCCc3ccccc32)s1`: the activation was 0.28%. Take `COC(=O)[C@H](Cc1ccccc1)NC(=O)N1CC(C)OC(C)C1` (stereo partly drawn): the activation was -0.71%. In the case of `O=[N+]([O-])c1ccc2[nH]c3c(c2c1)CCCC3O` (stereo not drawn) it was 2.87%; in that of `O=C(Nc1ccc(Cl)cc1)Nc1ccc(Oc2cccnc2)nc1`, 35.4%; in that of `O=C1NC[C@@H](c2ccccc2)OC(=O)[C@H](Cc2ccc(F)cc2)CC/C=C/C[C@H]1CC(=O)N(CCO)Cc1ccccc1`, 42.6% (active). As to `O=C(O)C1CCN(S(=O)(=O)N2CCOCC2)CC1`, the activation was 7.75%. With `CSc1ccc(CCNC(=O)C2CCN(c3nnc(-n4cccc4)s3)CC2)cc1` the figure was -0.88%; with `Cc1nc(C(=O)NCc2ccccc2)sc1C1(C)CC(c2cccnc2)=NO1` (stereo not drawn), 57.5% (active); with `COc1cc(/C=C2\SC(=O)NC2=O)ccc1OCc1ccc(Cl)nc1`, 0.37%. In the case of `Cn1c(=O)c2c(nc(SCCNS(=O)(=O)c3ccccc3)n2C)n(C)c1=O` it was 1.23%. With `CCCN1C(=O)C(Cc2nc3ccccc3c(=O)n2-c2ccccc2)c2cc(C)ccc21` (stereo not drawn) the figure was 13.8%.

For the compound `Nc1c(C(=O)Nc2ccc3c(c2)OCCO3)nnn1Cc1ccccc1`, the activation is 0.57%. For the compound `COc1ccc(C(=O)NNC(=S)NC(=O)c2ccccc2)cc1`, the activation was 130% (active). With `Cc1nc(-c2ccc(Cl)cc2)sc1C1(C)CC(c2ccccc2F)=NO1` (stereo not drawn), the activation is -1.12%. Consider `O=C(Nc1ccccc1)c1ccc2nsnc2c1`, for which the activation is -0.47%. As for `Cc1ccc2c(c1)C(O)(CC(=O)c1cccnc1)C(=O)N2` (stereo not drawn), the activation was 0.5%. As for `Cn1cnnc1SCc1nnc(-c2ccccc2Br)o1`, the activation was 11.2%.

With `COC(=O)[C@@H](Cc1ccccc1)NC(=O)NCCc1ccccc1`, the activation is -0.6%.
